Shown are actives, neighbours in structure and some others; about 2.9% of the full set was active somewhere.
Apaf-1 inh: inhibitors of human Apaf-1 apoptosome, primary screen, biochemical, DEVD-Rh110 fluorescence, uHTS; Apoptotic protease-activating factor 1 (Homo sapiens), O14727; reconstituted apoptosome caspase-3 activity; inhibition, % at 20 µM; 330,000 compounds, 0.71% hits; active = inhibition of at least 40% at 20 µM
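Medium: Hepes buffer, pH 7.5 / System: biochemical Apaf-1 apoptosome reconstitution / Measured by: Rh110 fluorescence, excitation 480 nm, emission 540 nm / Times: compound with Apaf-1, dATP, procaspase-3 30 min, then 50 min reaction, room temperature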
UBC13 polyUb: UBC13 polyubiquitin chain formation inhibitors, primary screen, biochemical, TR-FRET, uHTS | Ubiquitin-conjugating enzyme E2 N (Homo sapiens), P61088 | inhibition, % at 20 µM | 330,000 compounds, 0.47% hits | AID 485273, 2010; in the data active = inhibition above about 45%, passing the limit was not always enough
MEKK2wt PB1 HTS: modulators of MEK5 binding to wildtype MEKK2, primary screen, biochemical, multiplex bead flow cytometry, Alexa488-MEK5. Mitogen-activated protein kinase kinase kinase 2 (Homo sapiens), Q9Y2U5. Alexa488-MEK5 binding to MEKK2 WT; actives lie on both sides. binding response (% of control), % at 10 µM. 290,000 compounds, 1.1% hits; in the data active = binding response below about 67% or above about 130%
MEKK2 mut-MEK5: MEK5 binding signal on mutant MEKK2 PB1, primary screen, biochemical, multiplex bead flow cytometry, Alexa488-MEK5 | Alexa488-MEK5 binding to MEKK2 mutant | percent response, % at 10 µM | 290,000 compounds, 0.35% hits; in the data active = percent response above about 24%, passing the limit was not always enough
MEKK3 PB1 HTS: modulators of MEKK3-MEK5 PB1 binding, primary screen, biochemical, wildtype MEKK3, multiplex bead flow cytometry, Alexa488-MEK5 | Mitogen-activated protein kinase kinase kinase 3 (Homo sapiens), Q99759 | 290,000 compounds, 1.4% hits | bead-based flow cytometry, Alexa488-MEK5 binding to MEKK3; actives lie on both sides; 0 = blocked by unlabeled MEK5, 100 = vehicle | AID 1529, 2009 | binding response (% of control), % at 10 µM;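 active = binding response more than 3 SD above or below the average of its plate-row segment, actives on both sides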;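 also: Alexa488 bead fluorescence after subtracting the streptavidin-only scavenger bead signal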
Target sequence (Q99759 whole entry, looked up): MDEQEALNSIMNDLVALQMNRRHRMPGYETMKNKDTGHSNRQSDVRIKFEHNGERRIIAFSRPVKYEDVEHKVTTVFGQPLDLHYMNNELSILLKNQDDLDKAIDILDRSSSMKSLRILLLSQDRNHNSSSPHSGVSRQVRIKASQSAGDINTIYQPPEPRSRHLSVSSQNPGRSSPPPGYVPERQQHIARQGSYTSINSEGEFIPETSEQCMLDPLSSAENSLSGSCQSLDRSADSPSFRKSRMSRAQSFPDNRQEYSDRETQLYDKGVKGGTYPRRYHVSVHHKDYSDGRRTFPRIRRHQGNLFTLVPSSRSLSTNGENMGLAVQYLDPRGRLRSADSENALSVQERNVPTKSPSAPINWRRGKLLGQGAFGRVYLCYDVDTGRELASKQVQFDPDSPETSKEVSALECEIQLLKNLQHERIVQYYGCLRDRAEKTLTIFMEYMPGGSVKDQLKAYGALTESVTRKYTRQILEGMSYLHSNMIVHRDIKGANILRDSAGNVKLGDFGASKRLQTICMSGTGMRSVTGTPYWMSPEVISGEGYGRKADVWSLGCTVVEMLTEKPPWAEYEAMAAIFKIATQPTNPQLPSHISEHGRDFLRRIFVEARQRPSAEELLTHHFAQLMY
MEKK2wt confirm: modulators of MEK5 binding to wildtype MEKK2, confirmation, biochemical, single concentration, multiplex bead flow cytometry; shares compounds with MEKK3 PB1 HTS; 5,900 compounds, 2.4% hits; Alexa488-MEK5 binding to MEKK2 WT; actives lie on both sides; binding response (% of control), % at 10 µM; in the data active = binding response below about 16% or above about 210%; inactive = in between
MEKK2mut-MEK5: mutant MEKK2 PB1-MEK5 binding signal retest – biochemical, single concentration, multiplex bead flow cytometry, confirmation. shares compounds with MEKK3 PB1 HTS. Alexa488-MEK5 binding to MEKK2 mutant. percent response, % at 10 µM. 5,900 compounds, 2% hits. AID 1893, 2009; in the data active = percent response mostly above about 71%, no sharp cut-off; inactive = mostly below about 38%;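 also: higher means compound restores mutant binding toward wildtype level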
MEKK3-MEK5 inh: MEKK3 wild-type PB1 binding to MEK5, inhibitors, confirmation, biochemical, bead multiplex flow cytometry, single concentration, wildtype; shares compounds with MEKK3 PB1 HTS; Alexa488-MEK5 binding to MEKK3; active compounds read low; binding response (% of control), % at 10 µM; 5,900 compounds, 1.8% hits;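 active = binding response below 72% of control, or above a set upper limit, though filed actives all read lower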;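 also: lower values mean stronger disruption of MEK5 binding to MEKK3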
Large screens that a line does not name were inactive (follow-up assays come after a bar, where shown); ! = a repeat was not active; [ ] = dose if it differs, or a comment.

COc1ccc(OC)c(NC(=O)CSc2nncc(=O)n2N)c1	none
CC12CCC(=O)N1C(C(=O)OCC(=O)Nc1ccc(C(F)(F)F)cc1)CS2 (stereo not given)	none (no result: MEKK2wt PB1 HTS, MEKK2 mut-MEK5, MEKK3 PB1 HTS)
COc1ccc(Nc2c3c(nc4c(-c5ccccc5)c(C)nn24)CCC3)cc1	MEKK3 PB1 HTS 128 | MEKK2wt confirm inactive | MEKK2mut-MEK5 inactive | MEKK3-MEK5 inh inactive
CC(=O)c1cccc(NC(=O)COc2ccccc2C(=O)c2cc(C#N)c(=O)n(C3CCCCC3)c2)c1	none
Cc1ccc(Oc2nc(-c3ccccc3)ncc2S(C)(=O)=O)cc1	MEKK2wt PB1 HTS 1.0[inhibitor], MEKK3 PB1 HTS 1.0[inhibitor] | MEKK2wt confirm inactive | MEKK2mut-MEK5 inactive | MEKK3-MEK5 inh inactive
CC(C)N(C(=O)CSc1nnc(-c2ccc3c(c2)OCO3)n1C)C(C)C	none
CCCC(=O)NC(=S)NNC(=O)c1ccc([N+](=O)[O-])cc1	MEKK3 PB1 HTS 133 | MEKK2wt confirm inactive | MEKK2mut-MEK5 inactive | MEKK3-MEK5 inh inactive
Cc1c(C(=O)N(Cc2ccccc2)C(C)C)oc2ccc(S(=O)(=O)N3CCOCC3)cc12	none
Cc1ccc(OCc2ccc(C#N)cc2)c(C(=O)c2cc(C#N)c(=O)n(C3CC3)c2)c1	MEKK2 mut-MEK5 52 | MEKK2wt confirm inactive | MEKK2mut-MEK5 inactive | MEKK3-MEK5 inh inactive
CCOc1ccc(CNC(=O)C2CCN(c3nn4c(=O)cc(C)nc4s3)CC2)cc1	none
CCc1cccc(N(C(=O)c2csnn2)C(C(=O)NC(C)(C)C)c2ccncc2)c1 (stereo not given)	none
c1ccc(-c2nc(N3CCOCC3)sc2-c2ccccc2)cc1	none
O=C(Nc1nc2ccccc2[nH]1)c1ccccc1	MEKK2wt PB1 HTS 21[inhibitor], MEKK3 PB1 HTS 13[inhibitor] | MEKK2wt confirm inactive | MEKK2mut-MEK5 inactive | MEKK3-MEK5 inh inactive
CNC(=S)N1CCC(NC(=O)C23CC4CC(CC(C4)C2)C3)CC1	none
Cc1ccc(S(=O)(=O)N2CC=C(c3ccc(F)cc3)CC2)cc1	MEKK3 PB1 HTS 140 | MEKK2wt confirm inactive | MEKK2mut-MEK5 inactive | MEKK3-MEK5 inh inactive
COc1ccc(C(C)C)cc1S(=O)(=O)N1CCN(C)CC1	MEKK3 PB1 HTS 133 | MEKK2wt confirm inactive | MEKK2mut-MEK5 inactive | MEKK3-MEK5 inh inactive
O=[N+]([O-])c1ccc(NC(=S)NCC(c2cccnc2)N2CCOCC2)cc1 (stereo not given)	none
O=C(CSc1nnc2c(Cl)cc(C(F)(F)F)cn12)Nc1ccc2c(c1)OCO2	none
CCc1ccc(Nc2n[n+](-c3ccccc3)c(-c3ccc(N(CC)CC)cc3)s2)cc1	MEKK2wt PB1 HTS 65.0, MEKK2 mut-MEK5 277.0 | MEKK2wt confirm inactive | MEKK2mut-MEK5 inactive | MEKK3-MEK5 inh inactive
O=C(NCC(=O)N(c1cccc(F)c1)C(C(=O)NC1CCCC1)c1cccnc1)c1cccs1 (stereo not given)	MEKK3 PB1 HTS 129 | MEKK2wt confirm inactive | MEKK2mut-MEK5 inactive | MEKK3-MEK5 inh inactive
O=C(NC1C2CC3CC(C2)CC1C3)c1ccc(Br)o1 (stereo not given)	none
O=C1c2ccccc2N2C(=O)c3ccccc3C2N1Cc1ccccc1 (stereo not given)	MEKK3 PB1 HTS 130.0 | MEKK2wt confirm inactive | MEKK2mut-MEK5 inactive | MEKK3-MEK5 inh inactive
CCN1/C(=C/C=C/C=C/C=C/c2sc3ccccc3[n+]2CC)Sc2ccccc21	MEKK2wt PB1 HTS 72[inhibitor], MEKK3 PB1 HTS 30[inhibitor] | MEKK2wt confirm inactive | MEKK2mut-MEK5 inactive | MEKK3-MEK5 inh 61
CC(=O)NC(C)c1cc(Cl)c2cccnc2c1O (stereo not given)	none (no result: MEKK2wt PB1 HTS, MEKK2 mut-MEK5, MEKK3 PB1 HTS)
CC(=O)NC1=NN(C(C)=O)C2(CCCC2)S1	MEKK3 PB1 HTS 132.0 | MEKK2wt confirm inactive | MEKK2mut-MEK5 inactive | MEKK3-MEK5 inh inactive
CCO[C@@H]1OC(C(=O)N2CCN(Cc3ccc4c(c3)OCO4)CC2)=C[C@H](c2ccc(Br)cc2)[C@H]1CCCO	none
COC(=O)c1ccc(NC(C)=O)cc1O	none (no result: Apaf-1 inh, UBC13 polyUb)
CC(NCC(O)COC1CCC(C(C)(C)C)CC1)c1ccccc1 (stereo not given)	none
COc1cc(-c2n[nH]c(=S)n2-c2cc(C(F)(F)F)ccc2Cl)cc(OC)c1OC	MEKK3 PB1 HTS 144 | MEKK2wt confirm inactive | MEKK2mut-MEK5 inactive | MEKK3-MEK5 inh inactive
Cc1ccc(S(=O)(=O)CCC(=O)N(CCN2CCOCC2)c2nc3ccccc3s2)cc1	none (no result: MEKK2wt PB1 HTS, MEKK2 mut-MEK5, MEKK3 PB1 HTS)
CCN(CC)CCCC(C)Nc1c2ccc(Cl)cc2nc2ccc(OC)cc12 (stereo not given)	none (no result: Apaf-1 inh, UBC13 polyUb)
O=C(NC1CCCCC1)NC1CCN(CC(=O)N2CCOCC2)CC1	MEKK2wt PB1 HTS 2.0[inhibitor], MEKK3 PB1 HTS 2.0[inhibitor] | MEKK2wt confirm inactive | MEKK2mut-MEK5 inactive | MEKK3-MEK5 inh inactive
COc1ccc2nc3cc(Cl)ccc3c(Nc3cc(C(C)C)c(O)cc3C)c2c1	MEKK2wt PB1 HTS 146, MEKK2 mut-MEK5 44 | MEKK2wt confirm inactive | MEKK2mut-MEK5 75 | MEKK3-MEK5 inh inactive
Cc1ccc(C(=O)NC(=S)N(C)C2CCCCC2)cc1	none
CC1(C)CC(NC(=S)Nc2ccc(S(N)(=O)=O)cc2)CC(C)(C)N1	MEKK3 PB1 HTS 134 | MEKK2wt confirm inactive | MEKK2mut-MEK5 inactive | MEKK3-MEK5 inh inactive
O=C1c2ccccc2-c2nc3ccccc3nc21	MEKK3 PB1 HTS 67.0[inhibitor] | MEKK2wt confirm inactive | MEKK2mut-MEK5 inactive | MEKK3-MEK5 inh inactive
CCOC(=O)N=Nc1c(O)n(CC(=O)OC)c2ccccc12	none
CCC12OC(=N)C(C#N)(C1C)C(C#N)(C#N)C(c1ccccc1)O2 (stereo not given)	MEKK3 PB1 HTS 141.0 | MEKK2wt confirm inactive | MEKK2mut-MEK5 inactive | MEKK3-MEK5 inh inactive
COc1ccc(OC)c(NC(=O)CCN2C(=O)c3cccc([N+](=O)[O-])c3C2=O)c1	none
CCOC(=O)N/N=C/c1cn(CCCOc2ccccc2)c2ccccc12	MEKK3 PB1 HTS 140 | MEKK2wt confirm inactive | MEKK2mut-MEK5 inactive | MEKK3-MEK5 inh inactive
O=C(CCNC(=O)OCc1ccccc1)NC1CCCCC1	MEKK3 PB1 HTS 135 | MEKK2wt confirm inactive | MEKK2mut-MEK5 inactive | MEKK3-MEK5 inh inactive

From PubChem BioAssay
